One test deals with HCC827. In words: Antiproliferative activity against human HCC827 cells assessed as inhibition of cell viability after 72 hrs by CCK-8 assay. The settings on record: HCC827, 72 h. It counts as functional, cell-based. In outline: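 Cells kept at 37 °C, 5% CO2 in DMEM or RPMI-1640 with 10% FBS and 1% penicillin/streptomycin, then seeded at 3000 cells/well (adherent) or 10,000 cells/well (suspension). Exposed to a range of concentrations for 72 h. CCK-8 added for 1-4 h before reading A450. […] Three independent experiments.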
In general terms: Formazan colour is commonly taken as a measure of viable cells.

The subject of test [1] is NCI-H1299. In words: Induction of apoptosis in human H1299 cells assessed as necrotic cells at 1 uM after 48 hrs by AnnexinV-FITC/PI staining-based flow cytometric analysis (reference value: 0.9%). It counts as functional. A general note: A flow cytometer gives signals particle by particle.
Test [2] relates to NCI-H1299. In words: Induction of apoptosis in human H1299 cells assessed as viable cells at 0.5 uM after 48 hrs by AnnexinV-FITC/PI staining-based flow cytometric analysis (reference value: 97.1%). The class given is functional. The settings on record: NCI-H1299, 48 h, read-out: Activity.
For test [3], the system named is NCI-H1299. In words: Induction of apoptosis in human H1299 cells assessed as early apoptotic cells at 0.5 uM after 48 hrs by AnnexinV-FITC/PI staining-based flow cytometric analysis (reference value: 0.248%). It counts as functional.
The subject of test [4] is NCI-H1299. In words: Antitumour activity against human H1299 cells xenografted in Balb/c mouse assessed as tumour weight at 80 mg/kg, po after 21 days by digital caliper method (reference value: 2.17 g). The class given is functional. In outline: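 Female nude mice, 6-8 weeks old, injected subcutaneously with 1×10^6 H1299 cells (100 µL of a 1×10^7/mL suspension in serum-free medium). At 100-120 mm3, randomized into groups of 5. Dosed orally each day for 21 days with drug dissolved in DMSO, or with vehicle. Caliper measurements and body weight taken every other day. Volume = short²×long×0.5. Growth inhibition based on change in volume relative to vehicle. Tumours weighed at the end.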
In general terms: A xenograft is tissue or cells of one species grown in another, often human tumour cells in immunodeficient mice.

In test [5] the target is Activin receptor type-1-like (Homo sapiens) (UniProt P37023). In words: Inhibition of recombinant human ALK1 (142 to end residues) at 1 uM using casein as substrate measured after 40 mins in presence of [gamma33P]ATP by scintillation counting method relative to control.
Test [6] deals with Aurora kinase C (Homo sapiens) (UniProt Q9UQB9). In words: Inhibition of recombinant human AURKC (35 to end residues) at 1 uM using AKRRRLSSLRA as substrate measured after 40 mins in presence of [gamma33P]ATP by scintillation counting method relative to control.
Test [7] concerns the target Bone morphogenetic protein receptor type-2 (Homo sapiens) (UniProt Q13873). In words: Inhibition of recombinant human BMPR2 (172 to 734 residues) at 1 uM using myelin basic protein as substrate measured after 120 mins in presence of [gamma33P]ATP by scintillation counting method relative to control.
The species named for the next test is Homo sapiens. In words: Inhibition of recombinant human BrSK2 […] mutant (2 to end residues) at 1 uM using KKLNRTLSFAEPG as substrate measured after 40 mins in presence of [gamma33P]ATP by scintillation counting method relative to control.
Test [8] deals with Calcium/calmodulin-dependent protein kinase type II subunit alpha (Homo sapiens) (UniProt Q9UQM7). In words: Inhibition of full-length recombinant human CaMK2 alpha at 1 uM using KKLNRTLSFAEPG as substrate measured after 40 mins in presence of [gamma33P]ATP by scintillation counting method relative to control. In outline: (§1)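 Percent inhibition of kinase activity at a single compound concentration, measured by the outsourced Eurofins KinaseProfiler panel. Values are the mean of two independent experiments.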

Test [9] addresses MAP/microtubule affinity-regulating kinase 4 (Homo sapiens) (UniProt Q96L34). In words: Inhibition of full-length recombinant human MARK4 at 1 uM using KKKVSRSGLYRSPSMPENLNRPR as substrate measured after 40 mins in presence of [gamma33P]ATP by scintillation counting method relative to control. In outline:
as §1

The target of test [10] is Myosin light chain kinase, smooth muscle (Homo sapiens) (UniProt Q15746). In words: Inhibition of recombinant human MLCK (1425 to 1771 residues) at 1 uM using calmodulin as substrate measured after 40 mins in presence of [gamma33P]ATP by scintillation counting method relative to control.
Test [11] has as its target Serine/threonine-protein kinase 3 (Homo sapiens) (UniProt Q13188). In words: Inhibition of recombinant human MST2 (2 to end residues) at 1 uM using myelin basic protein as substrate measured after 40 mins in presence of [gamma33P]ATP by scintillation counting method relative to control.
Test [12] has as its target Mast/stem cell growth factor receptor Kit (Homo sapiens) (UniProt P10721). In words: Inhibition of recombinant human cKit (544 to end residues) at 1 uM using Poly(Glu,Tyr) 4:1 as substrate measured after 40 mins in presence of [gamma33P]ATP by scintillation counting method relative to control. In outline: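 Single-point inhibition at 1 µM was measured in the Eurofins KinaseProfiler panel. Values are the mean of two independent experiments.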

For test [13], the target named is Serine/threonine-protein kinase PAK 3 (Homo sapiens) (UniProt O75914). In words: Inhibition of recombinant full-length human PAK3 at 1 uM using RRRLSFAEPG as substrate measured after 40 mins in presence of [gamma33P]ATP by scintillation counting method relative to control.
In test [14] the target is Serine/threonine-protein kinase PAK 5 (Homo sapiens) (UniProt Q9P286). In words: Inhibition of recombinant human PAK5 (425 to end residues) at 1 uM using RRRLSFAEPG as substrate measured after 40 mins in presence of [gamma33P]ATP by scintillation counting method relative to control.
Test [15] addresses PAS domain-containing serine/threonine-protein kinase (Homo sapiens) (UniProt Q96RG2). In words: Inhibition of recombinant human PASK (995 to end residues) at 1 uM using KKLNRTLSFAEPG as substrate measured after 40 mins in presence of [gamma33P]ATP by scintillation counting method relative to control.
In test [16] the target is Ribosomal protein S6 kinase alpha-2 (Homo sapiens) (UniProt Q15349). In words: Inhibition of human Rsk2 (2 to end residues) at 1 uM using KKKNRTLSVA as substrate measured after 40 mins in presence of [gamma33P]ATP by scintillation counting method relative to control. In outline:
as §1

Test [17] deals with Macrophage colony-stimulating factor 1 receptor (Homo sapiens), P07333 [Y969C]. In words: Inhibition of recombinant human Fms (538 to end residues) Y969C mutant at 1 uM using EEEEYEEEEEEYYIIEEEEEEYEEEEEEYYEEEEEEKKKK as substrate measured after 40 mins in presence of [gamma33P]ATP by scintillation counting method relative to control.
The target in test [18] is Insulin-like growth factor 1 receptor (Homo sapiens) (UniProt P08069). In words: Inhibition of recombinant human IGF1R (959 to end residues) at 1 uM using KKKSPGEYVNIEFG as substrate measured after 40 mins in presence of [gamma33P]ATP by scintillation counting method relative to control.
The target in test [19] is Cyclin-dependent kinase 9 (Homo sapiens) (UniProt P50750). The settings on record: 0.25 uM.

The source made the active and inactive calls. No cut-off for these calls is given here.

Chain of Aurora kinase C (Homo sapiens) (Q9UQB9 whole entry, the tested form may be a part): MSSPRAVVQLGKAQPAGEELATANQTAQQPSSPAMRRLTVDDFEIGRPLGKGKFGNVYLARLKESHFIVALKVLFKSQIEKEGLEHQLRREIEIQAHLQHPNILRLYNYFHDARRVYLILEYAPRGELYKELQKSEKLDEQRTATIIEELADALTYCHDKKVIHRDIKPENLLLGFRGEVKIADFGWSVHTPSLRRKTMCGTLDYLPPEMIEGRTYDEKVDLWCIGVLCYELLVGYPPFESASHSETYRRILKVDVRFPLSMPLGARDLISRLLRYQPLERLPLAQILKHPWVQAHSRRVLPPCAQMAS
Chain of Macrophage colony-stimulating factor 1 receptor (Homo sapiens), P07333 [Y969C] (P07333 whole entry Y969C): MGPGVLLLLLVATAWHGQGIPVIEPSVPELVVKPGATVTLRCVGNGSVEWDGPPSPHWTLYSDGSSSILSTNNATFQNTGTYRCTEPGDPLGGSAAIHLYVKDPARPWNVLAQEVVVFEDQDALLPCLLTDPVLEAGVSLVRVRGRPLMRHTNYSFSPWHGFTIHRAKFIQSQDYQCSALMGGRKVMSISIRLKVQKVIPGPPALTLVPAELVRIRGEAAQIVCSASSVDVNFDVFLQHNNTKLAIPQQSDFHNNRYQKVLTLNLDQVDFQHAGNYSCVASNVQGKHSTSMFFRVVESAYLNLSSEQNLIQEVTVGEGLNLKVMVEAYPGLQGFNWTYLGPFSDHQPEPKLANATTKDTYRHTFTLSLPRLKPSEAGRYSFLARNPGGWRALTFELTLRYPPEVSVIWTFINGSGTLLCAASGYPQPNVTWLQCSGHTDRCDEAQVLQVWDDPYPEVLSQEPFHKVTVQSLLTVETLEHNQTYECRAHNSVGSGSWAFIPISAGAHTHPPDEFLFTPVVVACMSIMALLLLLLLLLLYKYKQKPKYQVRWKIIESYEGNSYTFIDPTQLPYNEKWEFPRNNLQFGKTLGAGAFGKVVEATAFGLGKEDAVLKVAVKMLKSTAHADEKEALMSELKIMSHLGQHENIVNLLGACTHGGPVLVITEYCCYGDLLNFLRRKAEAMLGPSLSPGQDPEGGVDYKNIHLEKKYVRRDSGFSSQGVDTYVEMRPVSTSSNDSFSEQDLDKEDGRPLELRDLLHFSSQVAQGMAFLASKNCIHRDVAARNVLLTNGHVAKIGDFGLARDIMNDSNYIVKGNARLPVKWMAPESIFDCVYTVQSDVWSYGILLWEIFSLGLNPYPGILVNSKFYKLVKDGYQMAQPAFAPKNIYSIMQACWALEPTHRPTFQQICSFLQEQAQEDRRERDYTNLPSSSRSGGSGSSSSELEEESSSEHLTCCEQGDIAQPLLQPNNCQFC
Chain of Serine/threonine-protein kinase 3 (Homo sapiens) (Q13188 whole entry): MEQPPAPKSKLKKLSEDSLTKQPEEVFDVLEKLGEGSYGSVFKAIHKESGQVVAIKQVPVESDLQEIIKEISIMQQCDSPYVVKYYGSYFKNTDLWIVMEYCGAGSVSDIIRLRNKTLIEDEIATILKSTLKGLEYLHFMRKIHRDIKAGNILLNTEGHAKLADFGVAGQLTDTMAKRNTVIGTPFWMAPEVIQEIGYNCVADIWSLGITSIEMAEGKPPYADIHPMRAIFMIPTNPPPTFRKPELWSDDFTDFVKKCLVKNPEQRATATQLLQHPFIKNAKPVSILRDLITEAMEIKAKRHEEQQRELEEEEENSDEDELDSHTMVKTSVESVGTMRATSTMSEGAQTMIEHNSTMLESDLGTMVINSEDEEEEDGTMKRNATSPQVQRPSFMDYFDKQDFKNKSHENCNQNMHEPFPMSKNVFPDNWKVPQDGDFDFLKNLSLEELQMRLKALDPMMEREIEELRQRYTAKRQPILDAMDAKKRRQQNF
Chain of Serine/threonine-protein kinase PAK 5 (Homo sapiens) (Q9P286 whole entry, looked up, the tested form may be a part): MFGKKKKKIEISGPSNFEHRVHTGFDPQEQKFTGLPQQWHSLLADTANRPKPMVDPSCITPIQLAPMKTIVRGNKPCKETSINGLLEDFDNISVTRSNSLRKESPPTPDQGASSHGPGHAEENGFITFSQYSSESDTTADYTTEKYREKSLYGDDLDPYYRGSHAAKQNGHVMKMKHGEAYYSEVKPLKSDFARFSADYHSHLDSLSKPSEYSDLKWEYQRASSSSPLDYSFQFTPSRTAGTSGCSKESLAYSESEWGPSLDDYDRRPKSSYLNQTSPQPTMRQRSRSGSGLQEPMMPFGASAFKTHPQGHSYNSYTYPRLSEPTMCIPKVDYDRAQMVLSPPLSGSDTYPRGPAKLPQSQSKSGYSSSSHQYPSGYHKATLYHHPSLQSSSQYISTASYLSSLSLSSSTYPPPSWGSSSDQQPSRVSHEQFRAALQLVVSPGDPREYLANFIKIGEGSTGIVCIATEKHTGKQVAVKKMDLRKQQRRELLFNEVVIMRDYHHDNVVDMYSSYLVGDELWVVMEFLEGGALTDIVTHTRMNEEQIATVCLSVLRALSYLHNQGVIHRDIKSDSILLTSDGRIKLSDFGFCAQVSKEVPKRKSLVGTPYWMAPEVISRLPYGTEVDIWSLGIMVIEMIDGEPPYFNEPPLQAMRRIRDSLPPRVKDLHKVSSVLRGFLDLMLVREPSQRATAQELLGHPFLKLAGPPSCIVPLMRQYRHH
Chain of Serine/threonine-protein kinase PAK 3 (Homo sapiens) (O75914 whole entry, looked up): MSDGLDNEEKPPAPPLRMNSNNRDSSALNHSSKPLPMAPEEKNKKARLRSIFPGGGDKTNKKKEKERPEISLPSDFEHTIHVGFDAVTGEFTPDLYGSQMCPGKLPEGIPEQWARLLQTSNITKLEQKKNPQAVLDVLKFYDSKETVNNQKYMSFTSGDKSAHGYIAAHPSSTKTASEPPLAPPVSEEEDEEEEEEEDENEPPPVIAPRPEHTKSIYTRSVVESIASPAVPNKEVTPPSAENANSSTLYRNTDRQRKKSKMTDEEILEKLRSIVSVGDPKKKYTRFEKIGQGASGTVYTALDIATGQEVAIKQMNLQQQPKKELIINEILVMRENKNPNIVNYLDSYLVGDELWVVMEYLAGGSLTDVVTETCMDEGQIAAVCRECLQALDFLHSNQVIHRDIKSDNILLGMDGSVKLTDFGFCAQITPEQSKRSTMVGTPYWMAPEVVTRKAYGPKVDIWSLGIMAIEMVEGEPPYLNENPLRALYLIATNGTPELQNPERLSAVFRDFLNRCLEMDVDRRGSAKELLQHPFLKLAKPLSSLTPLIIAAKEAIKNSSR
Chain of Calcium/calmodulin-dependent protein kinase type II subunit alpha (Homo sapiens) (Q9UQM7 whole entry): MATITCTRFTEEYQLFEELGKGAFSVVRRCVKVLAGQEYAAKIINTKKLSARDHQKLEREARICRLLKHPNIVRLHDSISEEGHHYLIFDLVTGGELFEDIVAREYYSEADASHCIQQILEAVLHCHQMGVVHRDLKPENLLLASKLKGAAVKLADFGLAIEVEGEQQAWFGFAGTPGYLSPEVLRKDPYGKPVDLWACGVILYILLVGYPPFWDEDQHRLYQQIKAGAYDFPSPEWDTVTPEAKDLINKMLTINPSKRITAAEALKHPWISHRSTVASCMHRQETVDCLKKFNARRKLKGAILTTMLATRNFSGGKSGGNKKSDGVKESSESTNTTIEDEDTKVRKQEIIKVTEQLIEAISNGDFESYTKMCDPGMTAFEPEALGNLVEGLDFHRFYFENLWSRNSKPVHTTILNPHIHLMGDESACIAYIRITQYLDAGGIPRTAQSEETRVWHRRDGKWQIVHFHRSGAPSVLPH
Chain of Activin receptor type-1-like (Homo sapiens) (P37023 whole entry): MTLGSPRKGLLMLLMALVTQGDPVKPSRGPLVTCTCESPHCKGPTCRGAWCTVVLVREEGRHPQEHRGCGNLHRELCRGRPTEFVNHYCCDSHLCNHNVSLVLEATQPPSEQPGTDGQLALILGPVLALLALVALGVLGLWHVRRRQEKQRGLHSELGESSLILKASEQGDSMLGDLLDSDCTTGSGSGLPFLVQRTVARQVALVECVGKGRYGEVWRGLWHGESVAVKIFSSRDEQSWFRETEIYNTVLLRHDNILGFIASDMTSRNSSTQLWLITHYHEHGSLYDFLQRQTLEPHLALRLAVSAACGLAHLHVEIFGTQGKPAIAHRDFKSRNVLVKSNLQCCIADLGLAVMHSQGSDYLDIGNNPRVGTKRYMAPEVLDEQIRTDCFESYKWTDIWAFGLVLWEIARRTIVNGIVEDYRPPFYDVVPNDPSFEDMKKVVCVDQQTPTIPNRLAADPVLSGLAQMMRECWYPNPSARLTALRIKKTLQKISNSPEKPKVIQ
Chain of Mast/stem cell growth factor receptor Kit (Homo sapiens) (P10721 whole entry): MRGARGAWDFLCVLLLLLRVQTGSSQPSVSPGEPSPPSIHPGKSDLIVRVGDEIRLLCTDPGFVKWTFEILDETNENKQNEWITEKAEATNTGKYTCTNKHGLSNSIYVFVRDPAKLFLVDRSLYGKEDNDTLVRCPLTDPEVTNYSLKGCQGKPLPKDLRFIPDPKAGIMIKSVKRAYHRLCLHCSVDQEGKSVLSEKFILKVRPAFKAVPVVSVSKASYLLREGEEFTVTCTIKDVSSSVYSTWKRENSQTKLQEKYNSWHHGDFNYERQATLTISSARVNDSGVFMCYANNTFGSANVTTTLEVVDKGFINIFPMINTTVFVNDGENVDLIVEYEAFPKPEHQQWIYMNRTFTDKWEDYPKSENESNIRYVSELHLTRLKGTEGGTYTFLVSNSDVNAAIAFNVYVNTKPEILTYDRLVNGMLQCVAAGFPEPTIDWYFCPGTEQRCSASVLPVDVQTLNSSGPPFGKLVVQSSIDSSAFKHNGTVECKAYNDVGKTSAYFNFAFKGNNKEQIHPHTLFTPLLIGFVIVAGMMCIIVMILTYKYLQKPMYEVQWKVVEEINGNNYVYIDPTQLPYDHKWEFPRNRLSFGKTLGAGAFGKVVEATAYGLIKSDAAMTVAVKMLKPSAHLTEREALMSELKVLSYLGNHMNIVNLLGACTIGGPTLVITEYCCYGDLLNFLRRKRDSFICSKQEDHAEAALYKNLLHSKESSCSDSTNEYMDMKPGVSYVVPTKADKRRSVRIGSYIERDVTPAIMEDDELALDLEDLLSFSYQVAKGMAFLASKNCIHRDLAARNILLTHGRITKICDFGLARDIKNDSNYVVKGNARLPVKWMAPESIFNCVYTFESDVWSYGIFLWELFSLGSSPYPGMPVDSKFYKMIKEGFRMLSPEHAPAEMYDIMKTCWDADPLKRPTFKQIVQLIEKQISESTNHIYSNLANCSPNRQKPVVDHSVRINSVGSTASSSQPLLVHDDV

Regarding `CN(C)C(=O)c1cc2cnc(Nc3ccc(NC(=O)CCCCCCCN=C=S)cc3)nc2n1C1CCCC1`, the IC50 with HCC827 turned out to be 1070 nM. Also, the Activity stood at 3.64% in the test with NCI-H1299 [1], 0.758% with NCI-H1299 [3] and 0.18 g with NCI-H1299 [4]. Also, in the test with NCI-H1299 [2], the viability at 0.5 µM worked out at 94.5%. In addition, the inhibition in test [5] was -5%; in test [6] it was 72%; in test [7], 73%; in the test listed under Homo sapiens, 14%; in [8] it was 61%; in test [9], 77%. Also, the inhibition in test [10] is 5%; in [11], 43%; in test [12] it was 26%; in test [13] it was 2%; in test [14] it was -3%; in test [15], 6%. Moreover, the inhibition in test [16] is 19%; in [17], 40%; in [18] it was -10%. In test [19], the inhibition entry is “Active”.

As usually defined, the IC50 is the point on the concentration scale where inhibition reaches its midpoint. The inhibition is the drop in the measured response relative to a control, in per cent.
